Assay outcomes from PubChem BioAssay.
Most compounds without a hit are left out; they make up all but 1.3% or so of the library.
DDE Tn6 FP inh: DD(E)-Tn6 binding inhibition, primary FP screen. Fibrin DD(E) TRITC-Tn6 fluorescence polarization displacement. inhibition, % at 8.3 µM. 370,000 tested, 0.21% active. AID 720509;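 active means inhibition above a per-campaign cutoff: mean of compounds within control limits plus 3 SD, cut at about 15% in these data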;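 further: 0% = median of all compound wells on the plate and 100% = blocking peptide control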
Target sequence (P02675 whole entry, looked up): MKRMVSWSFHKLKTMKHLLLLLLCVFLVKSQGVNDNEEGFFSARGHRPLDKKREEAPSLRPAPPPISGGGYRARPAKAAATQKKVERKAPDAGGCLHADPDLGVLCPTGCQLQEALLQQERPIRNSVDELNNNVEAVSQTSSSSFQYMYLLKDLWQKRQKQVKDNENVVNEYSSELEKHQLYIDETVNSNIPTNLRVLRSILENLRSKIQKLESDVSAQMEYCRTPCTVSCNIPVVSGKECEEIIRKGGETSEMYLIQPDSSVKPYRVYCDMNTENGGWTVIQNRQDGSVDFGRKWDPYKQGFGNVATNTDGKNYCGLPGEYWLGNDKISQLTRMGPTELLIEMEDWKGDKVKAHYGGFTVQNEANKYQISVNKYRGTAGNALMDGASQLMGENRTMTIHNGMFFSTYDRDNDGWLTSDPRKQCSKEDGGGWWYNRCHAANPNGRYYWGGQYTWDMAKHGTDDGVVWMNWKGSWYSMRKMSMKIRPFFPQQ
Tn7 DDE FP: inhibitors of Tn7 peptide binding to human fibrin DD(E); P02675; FP displacement of FITC-Tn7 peptide from fibrin DD(E); 0% = median of compound wells per plate; inhibition, % at 8.3 µM; 370,000 tested, 0.13% active; AID 720508;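 active means inhibition above the mean of compounds falling within the control limits plus 3 SD of them, cut at about 14% in these data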;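 further: 0% = plate median of compound wells and 100% = 10 µM Aha-Tn7 peptide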
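Assay system: Fibrin-DD(E) protein isolated from polymerized human fibrin clots; read-out basis: percent inhibition; medium: Tris/NaCl/CaCl2 buffer, pH 7.8; signal: FP measurement; incubation: 10 min plus 3 h, room temperature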
HTRA1 inh: blocks human HTRA1 serine peptidase | AID 504803 | recombinant HTRA1, FP-rhodamine activity-based probe, fluorescence polarization | Q92743 | 340,000 tested, 0.5% active | inhibition, % at 5.96 µM; in the data active means inhibition above about 36%;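 further: 0% = enzyme with DMSO and 100% = wells lacking enzyme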
TCR CD3 inh: blocks the human TCR-CD3 interaction; TAMRA-labeled TCR probe fluorescence, biochemical; inhibition, % at 9.4 µM; 360,000 tested, 0.37% active;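 further: recombinant mutant TCR 2C K166C tagged with TAMRA read by polarization; 0% = receptor in buffer alone and 100% = receptor with positive control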
mABHD4 FP: inhibits mouse alpha/beta hydrolase domain 4. 370,000 tested, 0.54% active. purified mABHD4, FP-Rh probe fluorescence polarization. inhibition, % at 8.92 µM. AID 720543;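 active means inhibition exceeding the mean over every tested compound plus 3 SD, cut at about 30% in these data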;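 further: 0% = plate median of compound wells and 100% = S159A mutant with DMSO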
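Test system: mABHD4 protein | Buffer or medium: HEPES pH 7.0 buffer, 150 mM NaCl, 0.01% Pluronic F-127 | Probe or stimulus: FP-Rh fluorescent activity-based probe, added after compound pre-incubation | Timing: Pre-incubation 45 min, probe exposure 60 min, at 25 °C | Technique: Fluorescence polarization, excitation 525 nm, emission 598 nm, BODIPY TMR filters | Repeats: Single well per compound (singlicate)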
HTRA1 inh conf: HTRA1 (human) inhibition, confirmation. shares compounds with HTRA1 inh. recombinant HTRA1, FP-rhodamine activity-based probe, fluorescence polarization. inhibition, % at 5.96 µM. 1,600 tested, 66% active;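 active means mean inhibition over three repeats above a set limit taken from the earlier primary screen, cut at about 37% in these data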;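 further: 0% = HTRA1 with DMSO and 100% = wells lacking HTRA1; inhibitors block probe binding so polarization drops and inhibition rises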
BSA TAMRA ctr: interferes with TAMRA-BSA probe, flagging TCR-CD3 hits; AID 652035; TAMRA-labeled BSA probe fluorescence counterscreen; shares compounds with TCR CD3 inh; inhibition, % at 9.4 µM; 1,200 tested, 10% active; in the data active means inhibition above about 23%;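 further: 0% = buffer low control and 100% = reference high control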
TCR-CD3 conf: TCR-CD3 interaction inhibition, confirmation; AID 652036; shares compounds with TCR CD3 inh; inhibition, % at 9.4 µM; 1,200 tested, 48% active; TAMRA-labeled TCR probe fluorescence binding assay
DDE Tn6 FP ctr: counter-screen for inhibitors of Tn6 peptide binding to fibrin DD(E). TRITC-Tn6 fluorescence polarization displacement; 0% = median of compound wells, not DMSO. shares compounds with DDE Tn6 FP inh. inhibition, % at 8.3 µM. 680 tested, 2% active;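 active means inhibition above the mean of test compounds lying between the control limits plus 3 SD of those, cut at about 14% in these data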;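 further: 0% = median of compound wells and 100% = wells with Aha-Tn7 blocking peptide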
Tn6 DDE conf: confirmation of inhibitors of Tn6 binding to human fibrin DD(E); shares compounds with DDE Tn6 FP inh; FP displacement of TRITC-Tn6 peptide from DD(E); 0% = per-plate median of test wells; inhibition, % at 8.3 µM; 680 tested, 10% active; AID 720631;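 active means inhibition above the mean of compounds lying within the control limits plus 3 SD, cut at about 16% in these data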;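 further: 100% = high control wells holding a competing inhibitor peptide at 10 µM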
* hit, by the source's call; . = not tested or not shown. Unless noted, no stated cut-off is given here; in the data, active means inhibition above about 19%; inactive means the rest.

SMILES	DDE Tn6 FP inh	Tn7 DDE FP	HTRA1 inh	TCR CD3 inh	mABHD4 FP	HTRA1 inh conf	BSA TAMRA ctr	TCR-CD3 conf	others
COc1cc(C(=O)O)c([N+](=O)[O-])c(OC)c1OC	-5	4	-3	7	-3	.	.	.
COc1ccc(C(c2nnnn2CC2CCCO2)N2CCN(c3cccc(C)c3C)CC2)cc1 (stereo unspecified)	3	-3	-12	9	-4	.	.	.
CCCn1c(N)c(C(=O)CSc2nnc(-c3ccoc3C)n2C)c(=O)n(C)c1=O	1	0	2	-5	5	.	.	.
O=C(CCN1CCN(c2ccccc2)CC1)N/N=C/c1ccc(O)c(O)c1O	-5	4	47*	30*	24	37*	-5	24*
CC(=O)Nc1cccc(C(=O)NNC(=O)c2ccc(NS(=O)(=O)c3cccs3)cc2)c1	0	-5	4	1	1	.	.	.
COc1cccc(/C=C2/SC(=S)N(CC(=O)NNC(=O)c3ccccc3O)C2=O)c1	7	-3	46*	25*	-6	8	-6	46*
N#C/C(=C\c1ccc(O)c(O)c1)C(=O)Nc1cccc2ncccc12	-5	-6	52*	72*	28	39*	-21	60*
Cc1cc2ccccc2n1CCNC(=O)C1CCCCC1	39*	-8	36*	16	12	1	.	.	DDE Tn6 FP ctr=0;Tn6 DDE conf=-3
N#CC(C#N)=C1C=C2C=C(N3CCCCCC3)CCC2CC1 (stereo unspecified)	18*	-7	52*	29*	-10	35	20	14	DDE Tn6 FP ctr=53*;Tn6 DDE conf=10
COc1ccc(/C(O)=C2/C(=O)C(=O)N(c3ncccn3)C2c2ccc(C(C)(C)C)cc2)cc1 (stereo unspecified)	-2	3	.	-1	-1	.	.	.
CSc1ccccc1NC(=O)CN(C)C(=O)c1cccc(S(=O)(=O)N(C)C)c1	-10	-5	-1	1	-1	.	.	.
Oc1ccc(C[C@H]2CN([C@@H](Cc3ccccc3)CN3CCC[C@@H]3CN3C(=S)NC[C@@H]3Cc3ccccc3)C(=S)N2CC2CCCCC2)cc1	-9	-10	.	-3	-4	.	.	.
O=C1OC2(c3ccccc31)c1ccccc1-c1ccccc12	4	11	-37	-5	-10	.	.	.
O=C(NNc1cccc(Cl)n1)Nc1cccc(C(F)(F)F)c1	1	-1	-8	4	-11	.	.	.
CCOC(=O)c1cnc2cc3c(cn2c1=O)CCCC3	4	-1	2	-2	-11	.	.	.
O=C(NN=Cc1c(O)ccc2ccccc12)c1ccc2c(c1)OCO2	10	2	37*	21*	21	17	-17	22*
COc1ccc(C(=O)NNC(=O)CSc2nnnn2C)cc1	-6	3	5	-6	-2	.	.	.
O=C(O)C1Nc2c(O)cc(Cl)c([N+](=O)[O-])c2C2C=CCC12 (stereo unspecified)	-3	3	66*	91*	61*	63*	-19	51*
Nc1ccc(NC(=S)Nc2ccccc2)cc1	-2	5	18	10	12	.	.	.
Oc1ccc(/C=N/Nc2ncnc3c2ncn3Cc2ccccc2)cc1O	-5	0	49*	53*	29	50*	-4	46*
C/C(CC(=O)Nc1ccccn1)=N\NC(=O)c1ccccc1O	6	-2	56*	45*	17	26	23*	37*
O=C(NC1CCCCC1)C(c1ccncc1)N(CC1CCCO1)C(=O)C(F)(F)F (stereo unspecified)	-4	-2	7	-2	-7	.	.	.
Cc1cc2cc(CNC(=S)Nc3ccc(OC(F)F)cc3)ccc2n1C	20*	4	52*	14	13	5	.	.	DDE Tn6 FP ctr=7;Tn6 DDE conf=6
C/C(=N\NC(=O)c1ccc(-c2ccccc2)cc1)C1C(=O)c2ccccc2C1=O	-12	2	36*	29*	22	58*	-7	38*
Cc1ccc(C(=O)OCc2nc3ccsc3c(=O)[nH]2)o1	0	6	-1	1	3	.	.	.
SMILES	DDE Tn6 FP inh	Tn7 DDE FP	HTRA1 inh	TCR CD3 inh	mABHD4 FP	HTRA1 inh conf	BSA TAMRA ctr	TCR-CD3 conf	others
O=C(Cc1nnc(NC(=O)c2ccccc2)s1)N/N=C\c1ccc(O)c(O)c1	-1	-9	43*	34*	28	48*	-11	33*
O=C1OC(Nc2cc(Br)cc3cccnc23)c2ccccc21 (stereo unspecified)	12	4	45*	37*	88*	13	7	7
O=c1c2ccccc2nc(COc2ccccc2)n1/N=C/c1cc([N+](=O)[O-])ccc1O	-1	-5	36*	23*	3	47*	-4	43*
Oc1c(N=Nc2ccc(F)cc2)ccc2ccccc12	-4	1	6	-9	12	.	.	.
CCCCN(C(=O)c1ccc2c(c1)OCO2)c1c(N)n(CC(C)C)c(=O)[nH]c1=O	12	6	-1	5	-3	.	.	.
CCOC(=O)c1cc2c(=Cc3ccc(N(C)C)cc3)c3ccccc3n2[n+]1C	22*	-2	46*	-22	-68	2	.	.	DDE Tn6 FP ctr=6;Tn6 DDE conf=-15
COc1ccc(C)cc1NC(=O)NNC(=O)c1cc2ccccc2cc1O	-4	0	42*	22*	5	35	-2	26*
Cc1cc(C)c(C)c(S(=O)(=O)N2CCC(C(=O)NNC(=O)c3ccccc3O)CC2)c1C	-5	-5	46*	32*	7	48*	-6	22*
COc1ccc(Br)cc1CSC(=N)N	-4	-1	4	6	4	.	.	.
O=C(N/N=C/c1ccc(O)c(O)c1)N/N=C/c1ccc(O)c(O)c1	-15	1	38*	65*	27	19	-13	81*
CC[C@@H](CCC1CCCCC1)CN(c1ccccc1)S(C)(=O)=O	-7	2	.	.	-2	.	.	.
Fc1cc2[nH]c(=S)[nH]c2c(Br)c1N1CCSCC1	-3	-5	-3	-3	6	.	.	.
O=C(Cc1ccccc1[N+](=O)[O-])N1CCN(c2ccc(F)cc2)CC1	-1	1	-4	10	0	.	.	.
